In ChEMBL document CHEMBL5653608 (Br J Pharmacol, 2011):

Columns and labels:
[1] = Inhibition of EFS-induced contraction of human myometrium incubated for 60 mins; assay type: functional, tissue-based
Outline: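 Human myometrial strips (donors aged 24–76) in a 15 mL Krebs bath at 37°C, under EFS at 15 V, 1.5 ms pulses, 10 s every 100 s, at a submaximal 15 Hz. Antagonist (10 or 100 nM) or vehicle was equilibrated for 60 min. Cumulative butaprost (0.1 nM–10 µM) or PGE2 (0.1 nM–3 µM) was given for at least five EFS responses per concentration. pKB was calculated from same-donor concentration ratios.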

[2] = Inhibition of EFS-induced contraction of Beagle dog bronchiole; assay type: functional, tissue-based, Canis lupus familiaris
[3] = Induction of relaxation in forskolin-induced carbachol pre-contracted C57BL/6 mouse trachea incubated for 30 mins; assay type: functional, tissue-based
Outline: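 Male C57BL/6 tracheal rings at 0.35 g tension in Krebs (95% O2/5% CO2, 37°C). Rings were precontracted with 10 µM carbachol before cumulative half-log PGE2 (0.1 nM–30 µM). Curves were repeated in the same ring after 30 min with 3 nM antagonist or DMSO, and 10 µM forskolin set maximal relaxation. pKB = log(CR−1) − log[B].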

[4] = Induction of relaxation in […] C57BL/6 mouse trachea at 0.1 to 30 uM incubated for 30 mins relative to control (reference value: 21.6 +/- 8.8%); assay type: functional; set-up: scale not given: the % may be the effect or the level left; settings: dose 0.1-30 µM, 0.5 h
[5] = Induction of relaxation in nifedipine-induced carbachol pre-contracted rings of Beagle dog bronchioles incubated for 1 hr relative to control; assay type: functional, Canis lupus familiaris, Bronchiole; set-up: scale not given: the % may be the effect or the level left
Outline: (§1)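 Beagle bronchiole rings held at 1 g tension in Krebs at 37°C (with propranolol and phentolamine), primed with 80 mM KCl. Rings were precontracted with 1 µM carbachol, then antagonist (3–100 nM) or vehicle was equilibrated for 1 h. Cumulative PGE2 relaxation curves followed, with final 10 µM nifedipine defining maximal relaxation. KB by the Lew and Angus method.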

[6] = Induction of relaxation in nifedipine-induced carbachol pre-contracted rings of Beagle dog bronchioles incubated for 1 hr; assay type: functional, tissue-based, Canis lupus familiaris, Bronchiole; outline: as §1

IC50 [1] [nM]	EC50 [2] [nM]	EC50 [3] [nM]	EC50 [6] [nM]	Compound	Activity [4] [%]	Activity [5] [%]
27.8	139	893	–	CCCC1([C@H](O)C/C=C/[C@H]2[C@H](O)CC(=O)[C@@H]2CCCCCCC(=O)OC)CCC1 [BUTAPROST]	69.1	–
17.3	–	133	90	CCCCC[C@H](O)/C=C/[C@H]1[C@H](O)CC(=O)[C@@H]1C/C=C\CCCC(=O)O [DINOPROSTONE]	65.4	82
